pIC50: −log10 of the molar value. In brackets after ≈: the same amount, converted by molar mass. Activity calls are given as the source filed them. The calls are words filed in the database; no cut-off is given here.
Tests used:
Plasmodium falciparum [1] = experiment: Antimalarial activity against Plasmodium falciparum 3D7 infected in erythrocytes incubated for 48 hrs by [3H]hypoxanthine incorporation assay; format: functional, organism-based
[2] = target: T1, Subtilisin-like protease 1 (Plasmodium falciparum, UniProt O61142); experiment: Inhibition of Plasmodium falciparum recombinant SUB1 using SERA4st1F-6R12 substrate incubated for 55 mins by fluorescence spectrophotometry
T1 sequence (O61142 whole entry): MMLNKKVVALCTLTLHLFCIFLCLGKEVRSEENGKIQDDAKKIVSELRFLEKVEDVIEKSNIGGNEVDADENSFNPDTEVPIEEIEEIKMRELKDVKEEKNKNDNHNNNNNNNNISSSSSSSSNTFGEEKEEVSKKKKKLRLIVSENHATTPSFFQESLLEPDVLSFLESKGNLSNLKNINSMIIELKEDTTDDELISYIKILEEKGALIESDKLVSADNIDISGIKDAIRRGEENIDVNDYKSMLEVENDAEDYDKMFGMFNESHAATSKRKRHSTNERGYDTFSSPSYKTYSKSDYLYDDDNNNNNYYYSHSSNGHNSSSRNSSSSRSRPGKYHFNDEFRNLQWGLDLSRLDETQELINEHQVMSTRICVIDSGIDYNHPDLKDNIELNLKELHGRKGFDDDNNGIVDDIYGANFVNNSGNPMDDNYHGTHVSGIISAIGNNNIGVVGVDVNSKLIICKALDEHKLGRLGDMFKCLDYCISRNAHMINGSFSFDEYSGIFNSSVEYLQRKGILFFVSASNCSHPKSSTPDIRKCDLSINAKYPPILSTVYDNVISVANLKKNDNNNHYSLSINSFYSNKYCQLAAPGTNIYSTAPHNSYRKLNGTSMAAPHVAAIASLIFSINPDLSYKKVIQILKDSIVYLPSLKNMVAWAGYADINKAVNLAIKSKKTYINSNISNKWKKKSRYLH

[3] = Half life in human liver microsomes; format: ADME
[4] = Half life in mouse liver microsomes; format: ADME
Liver microsome = experiment: Intrinsic clearance in human liver microsomes; format: ADME
HepG2 = experiment: Cytotoxicity against human HepG2 cells; format: cell-based
Blood [5] = experiment: Drug level in blood of Plasmodium falciparum infected humanized SCID mouse model of malaria infection at 217 mg/kg, po measured 96 hrs post dose; format: ADME, organism-based; details: in vivo
Plasmodium falciparum [6] = experiment: Antimalarial activity against Plasmodium falciparum infected in humanized SCID mouse model of malaria infection assessed as induction of abnormal trophozoites with hemozoin granules and pyknotic cells in parasite at 217 mg/kg, po measured 96 hrs post dose by microscopic and flow cytometry method; format: functional, organism-based
How it was run: (§1)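 P. falciparum-infected humanized mice, standard four-day test; compound given orally at several doses, vehicle (n = 4) and oral chloroquine 10 mg·kg⁻¹ (n = 2) as controls. Parasitemia followed per mouse. Peripheral blood sampled 96 h after starting treatment and analysed by microscopy and by flow cytometry gating infected human erythrocytes.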

Plasmodium falciparum [7] = experiment: Antimalarial activity against Plasmodium falciparum infected in erythrocytes assessed as young trophozoites level at 10 times antimalarial IC50 level incubated for 24 and 48 hrs by Giemsa staining based microsocpy
[8] = Kinetic solubility of the compound by chemoluminescent nitrogen detection kinetic solubility assay; format: physicochemical; details: read-out: Kinetic_solubility
Plasmodium falciparum [9] = experiment: Antimalarial activity against Plasmodium falciparum infected in humanized SCID mouse model of malaria infection assessed as induction of altered rings in parasite at 217 mg/kg, po measured 96 hrs post dose by microscopic and flow cytometry method; format: functional, organism-based; how it was run: as §1
Plasmodium falciparum [10] = experiment: Antimalarial activity against Plasmodium falciparum infected in humanized SCID mouse model of malaria infection assessed as induction of phenotypic changes in parasite at 217 mg/kg, po measured 96 hrs post dose by microscopic and flow cytometry method; format: functional, organism-based; how it was run: as §1
Plasmodium falciparum [11] = experiment: Antimalarial activity against Plasmodium Plasmodium falciparum infected in orally dosed humanized SCID mouse model of malaria infection; format: functional; details: po; how it was run: as §1
Albumin = Albumin (Homo sapiens, UniProt P02768); experiment: Binding affinity to HSA; format: ADME; details: human serum albumin (HSA), read-out: PB (converted)
Plasma [12] = experiment: Stability in CD1 mouse plasma at 10 mM in presence of serine protease inhibitor PMSF after 0.5 to 2 hrs by UPLC-MS/MS method; format: ADME, cell-free; details: 10000 µM
[13] = Inhibition of CYP3A (unknown origin) by 4VR metabolism assay; format: ADME, Homo sapiens
Dipeptidyl peptidase 4 = Dipeptidyl peptidase 4 (Homo sapiens, UniProt P27487); experiment: Inhibition of DPP4 (unknown origin)
Plasma [14] = experiment: Stability in CD1 mouse plasma at 10 mM after 0.5 to 2 hrs by UPLC-MS/MS method; format: ADME, cell-free; details: 10000 µM
Plasmodium berghei = experiment: Antimalarial activity against Plasmodium berghei infected in orally dosed mouse model of malaria infection; format: functional; details: po
How it was run: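 Mice infected with P. berghei; compound given orally (p.o.) as 2 doses of 50 mg kg⁻¹.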

[15] = Inhibition of CYP3A (unknown origin) by 4VG metabolism assay; format: ADME, Homo sapiens
[16] = Passive permeability by PAMPA method; format: ADME; details: read-out: permeability
[17] = target: Voltage-gated inwardly rectifying potassium channel KCNH2 (Homo sapiens, UniProt Q12809); experiment: Inhibition of human ERG by QPatch assay
Plasmodium falciparum [18] = experiment: Antimalarial activity against Plasmodium falciparum 3D7 infected in erythrocytes incubated for 72 hrs by [3H]hypoxanthine incorporation assay; format: functional, organism-based
Blood [19] = experiment: Stability in CD1 mouse blood at 10 mM after 0.5 to 2 hrs by UPLC-MS/MS method; format: ADME, tissue-based; details: 10000 µM
Plasmodium falciparum [20] = experiment: Antimalarial activity against Plasmodium falciparum assessed as parasite reduction ratio at 10 times antimalarial IC50 level over 48 hrs; format: functional
How it was run: (§2)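 Parasite reduction ratio assay on P. falciparum with compound at 10× its Pf IC₅₀. Viable parasite decrease is followed over one life cycle (48 h), giving log₁₀ PRR and the time needed to kill 99.9% of parasites (PCT99.9%).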

Plasmodium falciparum [21] = experiment: Antimalarial activity against Plasmodium falciparum 3D7 infected in erythrocytes incubated for 24 hrs by [3H]hypoxanthine incorporation assay; format: functional, organism-based
Plasmodium falciparum [22] = experiment: Antimalarial activity against Plasmodium falciparum assessed as time duration for 99.9% parasite killing at 10 times antimalarial IC50 level over 48 hrs; format: functional; how it was run: as §2
Acetylcholinesterase = Acetylcholinesterase (Homo sapiens, UniProt P22303); experiment: Inhibition of human AChE
Acetylcholinesterase, sequence (P22303 whole entry): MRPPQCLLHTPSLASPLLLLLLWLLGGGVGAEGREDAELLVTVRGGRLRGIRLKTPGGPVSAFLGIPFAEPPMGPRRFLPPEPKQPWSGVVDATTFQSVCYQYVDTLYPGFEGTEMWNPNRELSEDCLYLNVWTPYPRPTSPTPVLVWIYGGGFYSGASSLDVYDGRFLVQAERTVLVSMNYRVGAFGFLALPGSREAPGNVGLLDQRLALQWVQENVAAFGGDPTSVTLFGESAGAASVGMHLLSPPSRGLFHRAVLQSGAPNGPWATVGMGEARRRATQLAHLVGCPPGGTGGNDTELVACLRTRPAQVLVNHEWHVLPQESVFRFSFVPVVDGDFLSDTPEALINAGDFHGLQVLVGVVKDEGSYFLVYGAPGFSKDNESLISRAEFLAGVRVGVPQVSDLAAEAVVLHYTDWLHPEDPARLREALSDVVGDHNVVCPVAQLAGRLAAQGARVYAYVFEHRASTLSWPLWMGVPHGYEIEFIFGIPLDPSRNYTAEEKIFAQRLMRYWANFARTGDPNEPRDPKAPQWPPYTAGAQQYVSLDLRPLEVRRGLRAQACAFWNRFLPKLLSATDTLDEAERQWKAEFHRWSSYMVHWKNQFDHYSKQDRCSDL

Dipeptidyl peptidase 4, sequence (P27487 whole entry): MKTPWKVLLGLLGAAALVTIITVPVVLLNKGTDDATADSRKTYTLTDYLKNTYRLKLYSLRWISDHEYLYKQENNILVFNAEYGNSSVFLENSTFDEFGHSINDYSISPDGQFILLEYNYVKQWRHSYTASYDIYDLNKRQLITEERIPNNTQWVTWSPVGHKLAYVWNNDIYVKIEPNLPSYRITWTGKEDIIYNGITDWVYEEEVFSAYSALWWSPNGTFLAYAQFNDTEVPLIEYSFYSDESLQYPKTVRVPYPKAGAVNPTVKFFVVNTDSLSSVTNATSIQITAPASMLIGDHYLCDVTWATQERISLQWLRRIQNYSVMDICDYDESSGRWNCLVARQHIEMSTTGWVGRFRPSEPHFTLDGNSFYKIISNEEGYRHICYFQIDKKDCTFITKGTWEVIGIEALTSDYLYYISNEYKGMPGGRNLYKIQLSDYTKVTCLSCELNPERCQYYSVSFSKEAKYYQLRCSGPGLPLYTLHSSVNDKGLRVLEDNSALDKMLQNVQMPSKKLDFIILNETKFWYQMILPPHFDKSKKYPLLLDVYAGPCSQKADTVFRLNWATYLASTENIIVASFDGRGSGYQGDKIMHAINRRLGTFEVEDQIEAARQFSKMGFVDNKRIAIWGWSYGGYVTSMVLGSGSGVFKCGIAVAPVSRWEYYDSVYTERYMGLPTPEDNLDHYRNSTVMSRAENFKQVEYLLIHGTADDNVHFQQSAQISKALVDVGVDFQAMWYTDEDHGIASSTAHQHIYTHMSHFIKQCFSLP
Voltage-gated inwardly rectifying potassium channel KCNH2, sequence (Q12809 whole entry): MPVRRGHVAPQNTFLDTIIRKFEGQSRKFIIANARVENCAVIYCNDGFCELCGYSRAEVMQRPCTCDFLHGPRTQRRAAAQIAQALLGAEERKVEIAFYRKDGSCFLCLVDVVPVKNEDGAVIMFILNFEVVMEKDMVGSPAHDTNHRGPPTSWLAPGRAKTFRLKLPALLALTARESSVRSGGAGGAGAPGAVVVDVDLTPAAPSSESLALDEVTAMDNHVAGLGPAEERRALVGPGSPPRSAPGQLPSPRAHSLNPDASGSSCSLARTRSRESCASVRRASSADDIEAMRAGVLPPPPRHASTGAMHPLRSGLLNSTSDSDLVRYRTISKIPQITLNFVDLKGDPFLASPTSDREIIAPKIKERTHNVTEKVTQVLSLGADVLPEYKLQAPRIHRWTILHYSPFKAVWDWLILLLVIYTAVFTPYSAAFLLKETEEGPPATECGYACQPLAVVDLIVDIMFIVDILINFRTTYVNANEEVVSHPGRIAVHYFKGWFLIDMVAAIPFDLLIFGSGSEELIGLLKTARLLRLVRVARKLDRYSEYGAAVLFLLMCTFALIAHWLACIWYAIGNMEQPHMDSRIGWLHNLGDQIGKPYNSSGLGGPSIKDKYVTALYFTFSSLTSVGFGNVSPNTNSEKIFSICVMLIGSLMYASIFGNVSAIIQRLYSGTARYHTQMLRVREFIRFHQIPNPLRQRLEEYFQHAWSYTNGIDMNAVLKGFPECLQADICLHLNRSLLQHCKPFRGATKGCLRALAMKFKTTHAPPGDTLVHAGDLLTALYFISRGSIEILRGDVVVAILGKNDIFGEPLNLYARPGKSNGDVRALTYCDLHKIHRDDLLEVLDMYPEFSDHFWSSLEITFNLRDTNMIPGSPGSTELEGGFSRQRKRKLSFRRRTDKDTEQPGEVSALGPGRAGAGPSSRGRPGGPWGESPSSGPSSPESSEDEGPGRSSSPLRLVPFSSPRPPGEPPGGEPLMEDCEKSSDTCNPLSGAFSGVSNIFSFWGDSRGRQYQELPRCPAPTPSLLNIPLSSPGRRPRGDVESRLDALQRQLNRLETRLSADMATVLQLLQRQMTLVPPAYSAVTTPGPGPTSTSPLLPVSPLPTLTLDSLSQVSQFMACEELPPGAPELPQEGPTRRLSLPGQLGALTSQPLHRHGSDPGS
Albumin, sequence (P02768 whole entry): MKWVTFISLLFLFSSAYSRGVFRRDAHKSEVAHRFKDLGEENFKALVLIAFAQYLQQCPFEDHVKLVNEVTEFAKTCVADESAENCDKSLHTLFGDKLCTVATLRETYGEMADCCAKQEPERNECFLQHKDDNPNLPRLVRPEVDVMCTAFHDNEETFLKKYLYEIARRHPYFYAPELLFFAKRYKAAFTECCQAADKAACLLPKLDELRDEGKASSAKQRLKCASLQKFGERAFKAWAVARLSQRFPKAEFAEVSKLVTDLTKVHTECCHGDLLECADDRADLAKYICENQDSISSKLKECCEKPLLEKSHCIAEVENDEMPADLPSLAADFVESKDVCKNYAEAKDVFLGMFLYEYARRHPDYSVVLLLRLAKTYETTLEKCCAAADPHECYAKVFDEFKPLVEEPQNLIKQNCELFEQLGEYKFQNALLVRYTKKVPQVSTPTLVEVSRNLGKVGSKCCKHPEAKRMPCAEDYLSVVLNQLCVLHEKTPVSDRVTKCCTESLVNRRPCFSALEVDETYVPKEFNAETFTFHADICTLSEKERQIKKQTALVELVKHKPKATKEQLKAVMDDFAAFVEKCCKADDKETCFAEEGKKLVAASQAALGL

| SMILES | pIC50 (Plasmodium falciparum [1]) | IC50 [2] | half-life [3] [min] | half-life [4] [min] | Intrinsic clearance (Liver microsome) [mL/min/g] | pIC50 (Plasmodium falciparum [18]) | other results |
| --- | --- | --- | --- | --- | --- | --- | --- |
| O=C(N1CCCC1)n1cnc(S(=O)(=O)Cc2ccccc2)n1 | 6.38 | Not Active |  |  |  |  |  |
| O=C(N1CCCC1)n1cnc(S[C@@H]2C[C@H]3CC[C@@H]2C3)n1 | 6.75 |  | > 30 | < 5 | 1.5 |  |  |
| COc1ccc(CN(C)C(=O)n2cnc(S(=O)(=O)[C@@H]3C[C@H]4CC[C@@H]3C4)n2)cc1 | 8.00 | Not Active |  | 22.6 |  |  | pIC50 (HepG2): < 4.00; Drug uptake (Blood [5]): Not Active; Activity (Plasmodium falciparum [6]): Active; Activity (Plasmodium falciparum [7]): Active; solubility kinetic [8]: 125 µM (≈ 50.6 µg/mL); Activity (Plasmodium falciparum [9]): Active; Activity (Plasmodium falciparum [10]): Active; ED50 (Plasmodium falciparum [11]): 100 mg/kg; ED90 (Plasmodium falciparum [11]): 150 mg/kg |
| CC(C)N(C)C(=O)n1cnc(S(=O)(=O)C2CC3CCC2C3)n1 (configuration not stated) | 7.80 | Not Active | > 30 | 3.8 | 1.6 | 7.55 | pIC50 (HepG2): < 4.00; fraction unbound (Albumin): 0.42; Stability (Plasma [12]): Stable; pIC50 [13]: 4.50; pIC50 (Dipeptidyl peptidase 4): 8.05; Stability (Plasma [14]): Unstable; ED50 (Plasmodium berghei): > 50 mg/kg; pIC50 [15]: < 4.30; Papp [16]: > 30 ×10⁻⁶ cm/s; inhibition (INH) [17]: Not Active; Activity (Plasmodium falciparum [7]): Active; solubility kinetic [8]: ≥ 500 µM; Stability (Blood [19]): Unstable; log(ratio) (Plasmodium falciparum [20]): 3.1; pIC50 (Plasmodium falciparum [21]): 7.31; Time (Plasmodium falciparum [22]): 48 h |
| O=C(N1CCCC1)n1cnc(S(=O)(=O)[C@@H]2C[C@H]3CC[C@@H]2C3)n1 | 7.08 |  | > 30 | < 5 | 1 | 7.43 |  |
| O=C1C(O)=C([C@H]2CC[C@H](c3ccc(Cl)cc3)CC2)C(=O)c2ccccc21 [ATOVAQUONE] | 9.00 |  |  |  |  | 9.52 | Activity (Plasmodium falciparum [7]): Active |
| CC(C)N(C(=O)n1cnc(S[C@@H]2C[C@H]3CC[C@@H]2C3)n1)C(C)C | 5.85 | Not Active | 22.3 | < 5 | 3.1 | 6.27 |  |
| CC(C)N(C)C(=O)n1cnc(S[C@@H]2C[C@H]3CC[C@@H]2C3)n1 | 7.15 | Not Active |  |  |  |  |  |
| CN(Cc1ccccc1)C(=O)n1cnc(S(=O)(=O)[C@@H]2C[C@H]3CC[C@@H]2C3)n1 | 6.59 |  | > 30 | 19.4 | 1.5 | 6.42 |  |
| CSc1nc(-c2ccc(OC(F)(F)F)cc2)nn1C(=O)N(C)c1ccccc1 |  |  |  |  |  |  | pIC50 (Acetylcholinesterase): < 1.30 |
| CN(Cc1ccc(C(C)(C)C)cc1)C(=O)n1cnc(S(=O)(=O)[C@@H]2C[C@H]3CC[C@@H]2C3)n1 | 7.80 |  |  | 9 |  |  | pIC50 (HepG2): 4.12; solubility kinetic [8]: 28 µM (≈ 12.1 µg/mL) |
| CC(C)N(C(=O)n1cnc(S(=O)(=O)[C@@H]2C[C@H]3CC[C@@H]2C3)n1)C(C)C | < 5.30 |  |  |  |  | < 5.30 |  |
| CSc1nc(-c2ccc(OC(F)(F)F)cc2)nn1C(=O)N(C)C |  |  |  |  |  |  | pIC50 (Acetylcholinesterase): 3.70 |
| CN(C(=O)n1cnc(S(=O)(=O)[C@@H]2C[C@H]3CC[C@@H]2C3)n1)c1ccccc1 | 5.57 |  |  |  |  | 5.57 |  |
| CN(C(=O)n1cnc(S(=O)(=O)[C@@H]2C[C@H]3CC[C@@H]2C3)n1)C(C)(C)C | < 5.30 |  |  |  |  |  |  |

Source: ChEMBL document CHEMBL3603753, “Carbamoyl Triazoles, Known Serine Protease Inhibitors, Are a Potent New Class of Antimalarials” (J Med Chem, 2015)
